Calls of active or inactive are those of the source. The rule behind the calls is not given here.
Experiments:
[1] = Selectivity ratio of Ki for human liver cathepsin B to Ki for human erythrocytes calpain-1
[2] = Thiol reactivity using recombinant human full length 13C-labeled La antigen (100 to 324 residues) expressed in Escherichia coli BL21(DE3) by ALARM NMR
Homo sapiens [3] = species on record: Homo sapiens; assay: Selectivity ratio of Ki for recombinant human procathepsin K expressed in Escherichia coli to Ki for human erythrocytes calpain-1
How it was run: (§1)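 Ki ratios from kinetic fluorescence assays. Cathepsins B (0.25 nM), L (1 nM), K (3 nM) and S (0.5 nM) in MES buffer at pH 6.0. All at room temperature; Ki by Cheng-Prusoff.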

Homo sapiens [4] = species on record: Homo sapiens; assay: Selectivity ratio of Ki for recombinant human cathepsin S expressed in Escherichia coli to Ki for human erythrocytes calpain-1; how it was run: as §1
[5] = target: T1, Calpain-1 catalytic subunit (Homo sapiens) (UniProt P07384); assay: Inhibition of human erythrocytes calpain-1 using Suc-Leu-Tyr-AMC as substrate in presence of up to 10 mM glutathione by kinetic fluorescence assay
T1 sequence (whole entry): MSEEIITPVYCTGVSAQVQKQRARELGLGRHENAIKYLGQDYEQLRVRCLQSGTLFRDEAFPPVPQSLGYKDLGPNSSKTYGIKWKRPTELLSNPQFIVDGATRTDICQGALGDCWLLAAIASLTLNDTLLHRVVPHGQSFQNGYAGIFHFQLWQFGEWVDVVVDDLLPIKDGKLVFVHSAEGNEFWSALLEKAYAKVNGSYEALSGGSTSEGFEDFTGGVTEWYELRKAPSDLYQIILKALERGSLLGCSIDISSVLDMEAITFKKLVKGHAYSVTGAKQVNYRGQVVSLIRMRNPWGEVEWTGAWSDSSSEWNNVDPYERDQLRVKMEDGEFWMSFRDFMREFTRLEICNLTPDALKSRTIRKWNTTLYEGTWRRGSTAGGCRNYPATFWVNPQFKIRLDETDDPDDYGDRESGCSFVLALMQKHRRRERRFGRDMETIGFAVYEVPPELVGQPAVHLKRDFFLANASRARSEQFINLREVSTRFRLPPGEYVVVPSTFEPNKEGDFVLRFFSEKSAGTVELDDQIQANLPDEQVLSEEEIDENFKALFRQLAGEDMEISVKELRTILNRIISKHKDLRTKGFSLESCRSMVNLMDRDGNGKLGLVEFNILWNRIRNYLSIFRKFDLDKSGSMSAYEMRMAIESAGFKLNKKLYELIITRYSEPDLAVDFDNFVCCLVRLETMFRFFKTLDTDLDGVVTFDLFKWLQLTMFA

[6] = target: T2, Calpain-1 catalytic subunit (Homo sapiens, UniProt P07384); assay: Inhibition of human erythrocytes calpain-1 using Suc-Leu-Tyr-AMC as substrate by kinetic fluorescence assay; conditions: read-out: Ki
T2 sequence (P07384 whole entry): T1 sequence (whole entry)

[7] = Solubility of the compound; type: physicochemical
[8] = target: T3, Calpain-1 catalytic subunit (Rattus norvegicus) (UniProt P97571); assay: (§2) Inhibition of calpain-1 in rat hippocampal slices assessed as prevention of NMDA-induced spectrin cleavage preincubated for 30 mins followed by NMDA addition measured after 5 hrs by Western blot analysis
T3 sequence (whole entry): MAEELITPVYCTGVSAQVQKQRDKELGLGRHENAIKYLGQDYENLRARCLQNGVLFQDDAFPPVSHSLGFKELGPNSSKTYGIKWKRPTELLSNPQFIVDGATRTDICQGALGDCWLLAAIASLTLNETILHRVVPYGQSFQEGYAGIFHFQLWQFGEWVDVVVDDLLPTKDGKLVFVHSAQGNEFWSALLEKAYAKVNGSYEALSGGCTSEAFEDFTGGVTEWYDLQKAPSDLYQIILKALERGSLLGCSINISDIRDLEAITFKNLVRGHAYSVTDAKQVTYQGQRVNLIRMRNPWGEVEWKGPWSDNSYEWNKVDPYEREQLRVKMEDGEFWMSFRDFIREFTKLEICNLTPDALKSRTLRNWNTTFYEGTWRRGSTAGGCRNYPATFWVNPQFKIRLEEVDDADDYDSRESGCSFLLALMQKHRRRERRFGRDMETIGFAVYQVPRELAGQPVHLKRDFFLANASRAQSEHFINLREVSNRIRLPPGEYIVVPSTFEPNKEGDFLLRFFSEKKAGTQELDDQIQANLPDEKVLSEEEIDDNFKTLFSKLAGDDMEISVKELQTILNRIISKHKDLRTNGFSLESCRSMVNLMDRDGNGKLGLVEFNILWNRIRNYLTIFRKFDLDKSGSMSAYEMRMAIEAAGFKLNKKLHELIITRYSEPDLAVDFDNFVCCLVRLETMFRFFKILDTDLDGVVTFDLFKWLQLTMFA
How it was run: (§3)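 Organotypic rat hippocampal slice cultures kept 6–8 days in 2% serum medium; 30 min inhibitor pre-incubation, then 10 µM NMDA for 5 h at 34°C, 5% CO2. Slices lysed; 150/145 kDa spectrin breakdown products quantified by densitometric Western blot with anti-spectrin alpha chain antibody.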

[9] = target: T4, Calpain-1 catalytic subunit (Rattus norvegicus, UniProt P97571); assay: as §2; how it was run: as §3
T4 sequence (P97571 whole entry): T3 sequence (whole entry)

[10] = Selectivity ratio of Ki for human liver cathepsin L to Ki for human erythrocytes calpain-1
Cathepsin S = Cathepsin S (Homo sapiens, UniProt P25774); assay: Inhibition of human cathepsin S expressed in Escherichia coli using Z-Val-Val-Arg-AMC as substrate by kinetic fluorescence assay
Sequence of Cathepsin S (P25774 whole entry): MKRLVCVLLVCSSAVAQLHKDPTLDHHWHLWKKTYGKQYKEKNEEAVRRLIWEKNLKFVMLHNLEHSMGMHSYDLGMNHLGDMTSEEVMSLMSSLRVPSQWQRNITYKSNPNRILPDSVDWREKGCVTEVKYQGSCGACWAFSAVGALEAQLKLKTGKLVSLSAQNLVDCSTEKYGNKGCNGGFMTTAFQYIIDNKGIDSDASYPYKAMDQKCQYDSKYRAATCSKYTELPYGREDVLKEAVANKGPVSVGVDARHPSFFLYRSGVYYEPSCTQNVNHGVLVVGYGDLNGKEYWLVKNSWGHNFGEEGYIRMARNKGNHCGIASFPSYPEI

[11] = target: Cathepsin C (Dipeptidyl peptidase 1) (Homo sapiens, UniProt P53634); assay: Inhibition of Cathepsin C (unknown origin) at 10 uM
Sequence of Cathepsin C (Dipeptidyl peptidase 1) (P53634 25-134 limits assumed): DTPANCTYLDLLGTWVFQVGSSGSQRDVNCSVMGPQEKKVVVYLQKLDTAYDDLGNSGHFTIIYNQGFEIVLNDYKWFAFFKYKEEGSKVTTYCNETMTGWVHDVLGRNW
Sequence of Cathepsin C (Dipeptidyl peptidase 1) (P53634 231-394 limits assumed): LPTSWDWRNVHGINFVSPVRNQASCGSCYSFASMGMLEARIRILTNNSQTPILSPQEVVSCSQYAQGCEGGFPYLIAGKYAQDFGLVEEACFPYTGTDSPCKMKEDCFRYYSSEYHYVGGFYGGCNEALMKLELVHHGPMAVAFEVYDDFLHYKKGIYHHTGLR
Sequence of Cathepsin C (Dipeptidyl peptidase 1) (P53634 395-463 limits assumed): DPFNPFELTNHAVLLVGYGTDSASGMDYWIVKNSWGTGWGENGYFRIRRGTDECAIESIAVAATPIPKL

[12] = Inhibition of human liver cathepsin L using Z-Phe-Arg-AMC as substrate by kinetic fluorescence assay
[13] = target: T5, Pro-cathepsin H (Homo sapiens) (UniProt P09668); assay: Inhibition of Cathepsin H (unknown origin) at 10 uM
T5 sequence (whole entry): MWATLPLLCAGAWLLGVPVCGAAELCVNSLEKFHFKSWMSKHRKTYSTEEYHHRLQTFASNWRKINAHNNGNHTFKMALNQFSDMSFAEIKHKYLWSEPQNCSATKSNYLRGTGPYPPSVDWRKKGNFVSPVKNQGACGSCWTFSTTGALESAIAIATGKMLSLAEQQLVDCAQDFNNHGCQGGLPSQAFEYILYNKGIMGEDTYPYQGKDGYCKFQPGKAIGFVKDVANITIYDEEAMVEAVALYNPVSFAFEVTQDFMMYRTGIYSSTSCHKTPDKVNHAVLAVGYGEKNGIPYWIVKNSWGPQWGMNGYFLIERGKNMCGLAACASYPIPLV

Cathepsin B = Cathepsin B (Homo sapiens, UniProt P07858); assay: Inhibition of human liver cathepsin B using Z-Phe-Arg-AMC as substrate by kinetic fluorescence assay
Cathepsin K = target: T6, Cathepsin K (Homo sapiens, UniProt P43235); assay: Inhibition of human procathepsin K expressed in Escherichia coli using Z-Gly-Pro-Arg-AMC as substrate by kinetic fluorescence assay
T6 sequence (P43235 whole entry): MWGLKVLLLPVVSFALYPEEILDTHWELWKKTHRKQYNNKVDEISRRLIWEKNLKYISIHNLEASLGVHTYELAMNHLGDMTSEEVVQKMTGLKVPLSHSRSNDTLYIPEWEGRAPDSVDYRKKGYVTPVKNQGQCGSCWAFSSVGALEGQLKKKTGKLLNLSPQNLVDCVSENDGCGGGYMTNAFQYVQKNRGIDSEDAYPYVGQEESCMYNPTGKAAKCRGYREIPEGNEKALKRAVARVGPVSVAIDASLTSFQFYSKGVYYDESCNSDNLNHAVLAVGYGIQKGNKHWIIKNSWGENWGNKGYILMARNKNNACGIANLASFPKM
How it was run: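 Cathepsin K at 3 nM, activated from E. coli-expressed recombinant human procathepsin K. Substrate 10 µM Z-Gly-Pro-Arg-AMC in MES/EDTA/Brij 35/L-cysteine buffer, pH 6.0, room temperature. Ki obtained via Cheng-Prusoff from IC50. Mean of 2–4 curves.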

Row | inhibition [5] | Ki [6] | solubility [7] | fIC50 [8] | IC50 [9] | Ki (Cathepsin S) | inhibition at 10 µM [11] | Ki [12] | inhibition [13] | Ki (Cathepsin B) | Ki (Cathepsin K) | Structure (SMILES) | Ratio Ki [1] | Thiol reactivity [2] | Ratio Ki (Homo sapiens [3]) | Ratio Ki (Homo sapiens [4]) | Ratio Ki [10]
1 | Active | 8 nM | Insoluble | 65 nM | 2020 nM | – | – | – | – | – | – | NC(=O)C(=O)C(Cc1ccccc1)NC(=O)c1cccnc1-n1cc2c(n1)-c1ccccc1OC2 (stereo not drawn) | 29 | Metabolite not detected | 47 | > 500 | 278
2 | Active | 56 nM | – | – | – | 3290 nM | 94% | 137 nM | 84% | 28 nM | 1.8 nM | CCN(CC)Cc1ccc(/C=C/c2ccccc2C(=O)NC(Cc2ccccc2)C(=O)C(N)=O)cc1 (stereo not drawn) | <1 | Metabolite not detected | < 0.1 | 59 | 2.5

From ChEMBL document CHEMBL4038338 (J Med Chem, 2017)
